Measured values published in ChEMBL document CHEMBL2062433, “Synthesis and antiviral activity of substituted bisaryl amide compounds as novel influenza virus inhibitors” (Eur J Med Chem, 2012).

Experiments:
[1] = Selectivity index, ratio of TC50 for MDCK cells to IC50 for Influenza A virus (A/Guangdong-Luohu/219/2006(H1N1)); format: toxicity, cell-based; conditions: dog, read-out: Selectivity Index
Method in brief: (§1)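 SI is TC50 divided by IC50. TC50 comes from uninfected MDCK cells after 48 h of compound exposure, scored by CPE. IC50 comes from MDCK cells infected with 100 TCID50 and scored for CPE when virus controls reached grade 4. Both values calculated by Reed and Muench.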

Influenza A virus [2] = assay: Antiviral activity against Influenza A virus (A/Guangdong-Luohu/219/2006(H1N1)) infected in MDCK cells assessed as inhibition of virus-induced cytopathic effect; format: functional, organism-based
Method in brief: (§2)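 Confluent MDCK monolayers infected with 100 TCID50 of virus; 2 h adsorption at 37 °C, PBS wash, then maintenance medium at 37 °C with or without serial compound concentrations. CPE scored once virus control wells reached grade 4. IC50 calculated by Reed and Muench; values are averages of three independent assays.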

[3] = Cytotoxicity against MDCK cells incubated for 48 hrs by CPE method; format: cell-based, Canis lupus familiaris; conditions: dog, read-out: TC50
Method in brief: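 MDCK cells seeded at 2.5 × 10^4 per well and grown 24 h, then exposed to various compound concentrations for 48 h at 37 °C in 5% CO2. Toxicity scored by CPE observation. TC50 calculated by Reed and Muench; values are averages of three independent assays.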

Influenza A virus [4] = assay: Antiviral activity against Influenza A virus (A/Tianjin-Jinnan/15/2009(H1N1)) infected in MDCK cells assessed as inhibition of virus-induced cytopathic effect; format: functional, organism-based; method in brief: as §2
Influenza B virus = assay: Antiviral activity against Influenza B virus (strain B/Jifang/13/97) infected in MDCK cells assessed as inhibition of virus-induced cytopathic effect; format: functional, organism-based
[5] = Selectivity index, ratio of TC50 for MDCK cells to IC50 for Influenza B virus (strain B/Jifang/13/97); format: toxicity, cell-based; conditions: dog, read-out: Selectivity Index
[6] = Selectivity index, ratio of TC50 for MDCK cells to IC50 for Influenza A virus (A/Tianjin-Jinnan/15/2009(H1N1)); format: toxicity, cell-based; conditions: dog, read-out: Selectivity Index; method in brief: as §1

**Q.** With `CCC(=O)Nc1cc(C(=O)Oc2ccccc2)ccc1OC` as the compound, how does the selectivity ratio [1] read?
**A.** 2.1

**Q.** What about the IC50 (Influenza A virus [2]) of the same compound?
**A.** 223 µM

**Q.** What about the CC50 at 48 h [3] of the same compound?
**A.** 464 µM

**Q.** With `CCC(=O)Nc1cc(C(=O)Nc2ccccc2)ccc1OC` as the compound, how does the selectivity ratio [1] read?
**A.** > 15.6

**Q.** What about the IC50 (Influenza A virus [4]) of the same compound?
**A.** > 224 µM

**Q.** What about the IC50 (Influenza A virus [2]) of the same compound?
**A.** 43 µM

**Q.** What about the IC50 (Influenza B virus) of the same compound?
**A.** > 224 µM

**Q.** And the CC50 at 48 h [3]?
**A.** > 670 µM

**Q.** With `CCC(=O)Nc1cc(C(=O)Nc2ccc(C)cc2)ccc1OC` as the compound, how does the selectivity ratio [1] read?
**A.** 6.8

**Q.** What about the IC50 (Influenza A virus [4]) of the same compound?
**A.** > 23.7 µM

**Q.** And the IC50 (Influenza A virus [2])?
**A.** 23.7 µM

**Q.** And the IC50 (Influenza B virus)?
**A.** > 23.7 µM

**Q.** And the CC50 at 48 h [3]?
**A.** 162 µM

**Q.** With `CCC(=O)Nc1cc(C(=O)Nc2ccc(Br)cc2)ccc1OC` as the compound, how does the IC50 (Influenza A virus [2]) read?
**A.** > 17.6 µM

**Q.** What about the CC50 at 48 h [3] of the same compound?
**A.** 90.4 µM

**Q.** Which results are given for `CCC(=O)Nc1cc(C(=O)Nc2cccc(Cl)c2)ccc1OC`?
**A.** IC50 (Influenza A virus [2]): > 66.9 µM; CC50 at 48 h [3]: 602 µM

**Q.** For `CCC(=O)Nc1cc(C(=O)Nc2cccc(SC)c2)ccc1OC`, which IC50 (Influenza A virus [2]) is on record?
**A.** > 63 µM

**Q.** And the CC50 at 48 h [3]?
**A.** 324 µM

**Q.** What does the source list for `CCC(=O)Nc1cc(C(=O)NC2CCCCC2)ccc1OC`?
**A.** selectivity ratio [1]: 6.9; IC50 (Influenza A virus [2]): 73 µM; CC50 at 48 h [3]: 510 µM

**Q.** Which results are given for `CCC(=O)Nc1cc(C(=O)NC2CCC2)ccc1OC`?
**A.** selectivity ratio [1]: > 12.3; IC50 (Influenza A virus [4]): > 241 µM; IC50 (Influenza A virus [2]): 59 µM; IC50 (Influenza B virus): > 241 µM; CC50 at 48 h [3]: > 724 µM

**Q.** With `CCC(=O)Nc1cc(C(=O)Nc2nccs2)ccc1OC` as the compound, how does the selectivity ratio [1] read?
**A.** > 18.7

**Q.** What about the IC50 (Influenza A virus [4]) of the same compound?
**A.** 93.8 µM

**Q.** What about the IC50 (Influenza A virus [2]) of the same compound?
**A.** 35 µM

**Q.** And the IC50 (Influenza B virus)?
**A.** 126 µM

**Q.** What about the CC50 at 48 h [3] of the same compound?
**A.** > 655 µM

**Q.** What about the selectivity ratio [5] of the same compound?
**A.** > 5.2

**Q.** What about the selectivity ratio [6] of the same compound?
**A.** 6.9

**Q.** What does the source list for `COc1ccc(C(=O)Nc2ccccc2)cc1NC(=O)C(C)Cl` (centres undefined)?
**A.** selectivity ratio [1]: 11.6; IC50 (Influenza A virus [4]): > 22.3 µM; IC50 (Influenza A virus [2]): 17.3 µM; IC50 (Influenza B virus): > 22.3 µM; CC50 at 48 h [3]: 200 µM

**Q.** What does the source list for `COc1ccc(C(=O)Nc2ccccc2)cc1NC(C)=O`?
**A.** selectivity ratio [1]: > 6.2; IC50 (Influenza A virus [2]): 113 µM; CC50 at 48 h [3]: > 704 µM

**Q.** With `COc1ccc(C(=O)Nc2ccccc2)cc1NC(=O)c1ccccc1` as the compound, how does the selectivity ratio [1] read?
**A.** 15.4

**Q.** What about the IC50 (Influenza A virus [4]) of the same compound?
**A.** 9.2 µM

**Q.** And the IC50 (Influenza A virus [2])?
**A.** 12.5 µM

**Q.** What about the IC50 (Influenza B virus) of the same compound?
**A.** 21.4 µM

**Q.** And the CC50 at 48 h [3]?
**A.** 192 µM

**Q.** And the selectivity ratio [5]?
**A.** 9

**Q.** And the selectivity ratio [6]?
**A.** 20.9

**Q.** Which results are given for `COc1ccc(C(=O)Nc2ccccc2)cc1NC(=O)C1CCCC1`?
**A.** selectivity ratio [1]: 12.1; IC50 (Influenza A virus [4]): > 65.7 µM; IC50 (Influenza A virus [2]): 37.9 µM; IC50 (Influenza B virus): > 65.7 µM; CC50 at 48 h [3]: 459 µM

**Q.** What does the source list for `COc1ccc(C(=O)Nc2ccccc2)cc1NC(=O)C(C)F` (centres undefined)?
**A.** selectivity ratio [1]: > 3; IC50 (Influenza A virus [2]): 211 µM; CC50 at 48 h [3]: > 632 µM

**Q.** With `CCC(=O)Nc1cc(C(=O)Nc2ccc([N+](=O)[O-])cc2)ccc1OC` as the compound, how does the selectivity ratio [1] read?
**A.** 11.7

**Q.** What about the IC50 (Influenza A virus [4]) of the same compound?
**A.** > 21.6 µM

**Q.** And the IC50 (Influenza A virus [2])?
**A.** 26.3 µM

**Q.** And the IC50 (Influenza B virus)?
**A.** 64.8 µM

**Q.** What about the CC50 at 48 h [3] of the same compound?
**A.** 307 µM

**Q.** And the selectivity ratio [5]?
**A.** 4.7

**Q.** Which results are given for `CCC(=O)Nc1cc(C(=O)Nc2ccccn2)ccc1OC`?
**A.** selectivity ratio [1]: > 3; IC50 (Influenza A virus [2]): 223 µM; CC50 at 48 h [3]: > 669 µM

**Q.** Which selectivity ratio [1] does the source give for `CCC(=O)Nc1cc(C(=O)N(C)c2ccccc2)ccc1OC` here?
**A.** 4.4

**Q.** And the IC50 (Influenza A virus [2])?
**A.** 101 µM

**Q.** What about the CC50 at 48 h [3] of the same compound?
**A.** 444 µM

**Q.** What does the source list for `COc1ccc(C(=O)N(C)c2ccccc2)cc1NC(=O)C(C)C`?
**A.** selectivity ratio [1]: 4.2; IC50 (Influenza A virus [2]): 117 µM; CC50 at 48 h [3]: 492 µM

**Q.** For `CCC(=O)Nc1cc(C(=O)Nc2ccccc2)ccc1Cl`, which selectivity ratio [1] is on record?
**A.** 3.5

**Q.** What about the IC50 (Influenza A virus [2]) of the same compound?
**A.** 153 µM

**Q.** And the CC50 at 48 h [3]?
**A.** 530 µM

**Q.** For `CCC(=O)Oc1cc(C(=O)Nc2ccccc2)ccc1OC`, which selectivity ratio [1] is on record?
**A.** 3

**Q.** And the IC50 (Influenza A virus [2])?
**A.** 173 µM

**Q.** And the CC50 at 48 h [3]?
**A.** 518 µM

**Q.** Which IC50 (Influenza A virus [2]) does the source give for `COc1ccc(C(=O)Nc2ccccc2)cc1` here?
**A.** > 293 µM

**Q.** And the CC50 at 48 h [3]?
**A.** > 880 µM

**Q.** What does the source list for `COc1c(NC(=O)C(C)F)cccc1C(=O)Nc1ccccc1` (centres undefined)?
**A.** IC50 (Influenza A virus [2]): > 211 µM; CC50 at 48 h [3]: > 632 µM

**Q.** Which results are given for `COc1cc(NC(=O)C(C)F)cc(C(=O)Nc2ccccc2)c1` (centres undefined)?
**A.** selectivity ratio [1]: 2.3; IC50 (Influenza A virus [2]): 211 µM; CC50 at 48 h [3]: 491 µM

**Q.** Which IC50 (Influenza A virus [2]) does the source give for `COc1ccc(NC(=O)C(C)F)cc1C(=O)Nc1ccccc1` (centres undefined) here?
**A.** > 70.2 µM

**Q.** What about the CC50 at 48 h [3] of the same compound?
**A.** 272 µM

**Q.** Which selectivity ratio [1] does the source give for `CC(F)C(=O)Nc1cccc(C(=O)Nc2ccccc2)c1` (centres undefined) here?
**A.** 4

**Q.** And the IC50 (Influenza A virus [2])?
**A.** 144 µM

**Q.** What about the CC50 at 48 h [3] of the same compound?
**A.** 578 µM

**Q.** What does the source list for `CCC(=O)Nc1cc(S(=O)(=O)Nc2ccccc2)ccc1OC`?
**A.** selectivity ratio [1]: > 12.4; IC50 (Influenza A virus [4]): > 66.7 µM; IC50 (Influenza A virus [2]): 48.4 µM; IC50 (Influenza B virus): > 66.7 µM; CC50 at 48 h [3]: > 599 µM

**Q.** Which results are given for `CCC(=O)Nc1cc(NC(=O)c2ccccc2)ccc1OC`?
**A.** selectivity ratio [1]: 5.2; IC50 (Influenza A virus [2]): 74.5 µM; CC50 at 48 h [3]: 387 µM

**Q.** Which results are given for `CCOC(=O)C1=C[C@@H](OC(CC)CC)[C@H](NC(C)=O)[C@@H](N)C1` [OSELTAMIVIR]?
**A.** selectivity ratio [1]: 1540; IC50 (Influenza A virus [4]): > 2440 µM; IC50 (Influenza A virus [2]): 2 µM; CC50 at 48 h [3]: 3070 µM

**Q.** What does the source list for `NC(=O)c1ncn([C@@H]2O[C@H](CO)[C@@H](O)[C@H]2O)n1` [RIBAVIRIN]?
**A.** selectivity ratio [1]: 542; IC50 (Influenza A virus [4]): 35.3 µM; IC50 (Influenza A virus [2]): 8.8 µM; IC50 (Influenza B virus): 45.5 µM; CC50 at 48 h [3]: 4770 µM; selectivity ratio [5]: 104; selectivity ratio [6]: 135
